Measured values taken from ChEMBL document CHEMBL5705905, “Pharmacological targeting of kinases MST1 and MST2 augments tissue repair and regeneration” (Sci Transl Med, 2016).
The source made the active and inactive calls. The calls are words filed in the database; no cut-off is given here.

Columns and labels:
[1] = molecular target: T1, Serine/threonine-protein kinase 3 (Homo sapiens, UniProt Q13188); assay: Inhibition of recombinant His-tagged full-length MST2 (unknown origin) expressing in Escherichia coli assessed as MOB1a phosphorylation level incubated for 30 min in the presence of 10 uM ATP by immunoblot analysis
T1 sequence (Q13188 whole entry): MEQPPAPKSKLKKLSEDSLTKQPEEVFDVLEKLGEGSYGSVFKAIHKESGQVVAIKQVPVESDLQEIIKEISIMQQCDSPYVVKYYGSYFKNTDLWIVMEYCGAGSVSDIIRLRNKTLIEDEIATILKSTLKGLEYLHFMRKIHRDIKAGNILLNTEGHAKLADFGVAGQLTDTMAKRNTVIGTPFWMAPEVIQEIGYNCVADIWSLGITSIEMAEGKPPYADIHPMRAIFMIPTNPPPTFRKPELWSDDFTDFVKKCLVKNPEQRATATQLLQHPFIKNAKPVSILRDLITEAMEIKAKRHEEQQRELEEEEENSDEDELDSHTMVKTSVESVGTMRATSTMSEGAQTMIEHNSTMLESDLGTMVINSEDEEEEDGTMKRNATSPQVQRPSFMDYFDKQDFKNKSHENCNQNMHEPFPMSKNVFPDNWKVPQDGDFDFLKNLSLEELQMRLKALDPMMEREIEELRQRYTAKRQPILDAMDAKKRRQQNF

[2] = molecular target: RAC-alpha serine/threonine-protein kinase (Homo sapiens) (UniProt P31749); assay: Inhibition of AKT1 (unknown origin) assessed as remaining activity at 1 uM by Kinome scan method relative to control
Sequence of RAC-alpha serine/threonine-protein kinase (Homo sapiens) (P31749 whole entry): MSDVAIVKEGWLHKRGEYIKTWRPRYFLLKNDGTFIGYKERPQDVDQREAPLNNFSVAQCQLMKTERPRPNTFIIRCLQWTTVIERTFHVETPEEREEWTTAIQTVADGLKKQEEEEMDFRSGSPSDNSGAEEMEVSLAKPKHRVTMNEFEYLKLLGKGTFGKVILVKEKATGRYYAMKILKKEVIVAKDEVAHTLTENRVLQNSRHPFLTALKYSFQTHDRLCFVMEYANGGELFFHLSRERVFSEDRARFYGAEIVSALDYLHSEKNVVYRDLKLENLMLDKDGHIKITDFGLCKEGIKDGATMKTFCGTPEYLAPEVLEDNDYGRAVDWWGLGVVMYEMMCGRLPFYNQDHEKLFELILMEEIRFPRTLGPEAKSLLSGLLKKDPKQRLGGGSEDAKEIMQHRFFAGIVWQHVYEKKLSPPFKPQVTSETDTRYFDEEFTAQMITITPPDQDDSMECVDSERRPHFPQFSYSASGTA
How it was run: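 Active-site-dependent competition-binding (KINOMEscan) panel of 468 kinases, test compound at 1 μM (from a 10 mM DMSO stock). Read-out is ctrl% = (test signal − positive control signal)/(negative control signal − positive control signal) × 100. DMSO is the negative control (100%) and a control compound is the positive control (0%). Lower ctrl% means tighter binding.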

[3] = molecular target: Cyclin-dependent kinase 2 (Homo sapiens) (UniProt P24941); assay: Inhibition of CDK2 (unknown origin) assessed as remaining activity at 1 uM by Kinome scan method relative to control
How it was run: (§1)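 Active-site-dependent competition-binding profiling (KINOMEscan) at 1 μM against a 468-kinase panel; compound supplied from a 10 mM DMSO stock. Read-out is ctrl% = (test signal − positive control signal)/(negative control signal − positive control signal) × 100. DMSO is the negative control (100%) and a control compound the positive control (0%). Lower ctrl% means tighter binding.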

[4] = molecular target: Casein kinase I isoform gamma-2 (Homo sapiens) (UniProt P78368); assay: Inhibition of CSNK1G2 (unknown origin) assessed as remaining activity at 1 uM by Kinome scan method relative to control; how it was run: as §1
Sequence of Casein kinase I isoform gamma-2 (Homo sapiens) (P78368 whole entry, looked up, canonical isoform): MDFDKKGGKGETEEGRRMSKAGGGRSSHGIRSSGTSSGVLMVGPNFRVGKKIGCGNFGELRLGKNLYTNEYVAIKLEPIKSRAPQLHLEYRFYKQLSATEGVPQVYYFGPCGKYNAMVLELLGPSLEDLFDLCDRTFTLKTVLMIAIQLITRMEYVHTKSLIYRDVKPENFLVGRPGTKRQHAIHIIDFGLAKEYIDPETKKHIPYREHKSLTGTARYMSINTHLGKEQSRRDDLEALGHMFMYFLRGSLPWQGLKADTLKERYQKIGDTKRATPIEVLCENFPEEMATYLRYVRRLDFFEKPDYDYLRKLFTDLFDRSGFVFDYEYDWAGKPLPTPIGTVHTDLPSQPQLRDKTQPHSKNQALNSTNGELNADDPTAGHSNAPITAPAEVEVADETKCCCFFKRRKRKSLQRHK

[5] = molecular target: Cyclin-G-associated kinase (Homo sapiens) (UniProt O14976); assay: Inhibition of GAK (unknown origin) assessed as remaining activity at 1 uM by Kinome scan method relative to control
Sequence of Cyclin-G-associated kinase (Homo sapiens) (O14976 whole entry, the tested form may be a part): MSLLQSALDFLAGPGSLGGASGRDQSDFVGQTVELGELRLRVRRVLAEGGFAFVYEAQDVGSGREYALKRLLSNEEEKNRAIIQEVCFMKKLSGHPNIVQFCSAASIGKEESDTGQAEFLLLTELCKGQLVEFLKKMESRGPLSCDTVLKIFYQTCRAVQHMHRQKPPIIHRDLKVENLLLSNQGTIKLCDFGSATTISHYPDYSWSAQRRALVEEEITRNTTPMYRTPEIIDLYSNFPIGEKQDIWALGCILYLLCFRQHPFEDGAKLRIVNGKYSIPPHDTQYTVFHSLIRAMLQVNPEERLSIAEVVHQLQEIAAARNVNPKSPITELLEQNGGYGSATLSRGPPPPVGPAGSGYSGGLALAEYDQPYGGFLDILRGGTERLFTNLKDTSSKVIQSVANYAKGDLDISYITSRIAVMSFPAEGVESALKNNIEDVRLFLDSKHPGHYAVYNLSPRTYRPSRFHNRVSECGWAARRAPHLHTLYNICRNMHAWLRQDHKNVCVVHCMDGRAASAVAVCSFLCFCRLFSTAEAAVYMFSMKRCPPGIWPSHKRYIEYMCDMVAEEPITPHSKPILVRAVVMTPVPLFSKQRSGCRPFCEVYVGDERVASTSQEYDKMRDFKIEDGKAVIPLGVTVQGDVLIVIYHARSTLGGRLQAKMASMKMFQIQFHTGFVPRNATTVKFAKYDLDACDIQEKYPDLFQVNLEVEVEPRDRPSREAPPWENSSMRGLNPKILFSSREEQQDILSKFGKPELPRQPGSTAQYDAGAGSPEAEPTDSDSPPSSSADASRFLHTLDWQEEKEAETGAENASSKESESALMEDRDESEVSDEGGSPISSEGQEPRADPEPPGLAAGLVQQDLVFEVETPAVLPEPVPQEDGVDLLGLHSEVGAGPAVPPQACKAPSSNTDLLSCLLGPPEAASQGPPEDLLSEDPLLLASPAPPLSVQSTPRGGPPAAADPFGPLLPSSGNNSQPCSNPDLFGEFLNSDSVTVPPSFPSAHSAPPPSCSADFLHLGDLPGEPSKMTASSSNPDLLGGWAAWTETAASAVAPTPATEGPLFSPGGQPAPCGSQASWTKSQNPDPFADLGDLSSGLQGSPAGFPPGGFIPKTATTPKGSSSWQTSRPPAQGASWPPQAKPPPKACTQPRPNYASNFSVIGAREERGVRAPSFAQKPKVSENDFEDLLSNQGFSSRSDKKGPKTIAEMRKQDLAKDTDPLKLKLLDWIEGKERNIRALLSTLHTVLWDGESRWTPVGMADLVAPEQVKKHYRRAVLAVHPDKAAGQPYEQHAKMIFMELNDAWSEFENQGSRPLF

[6] = molecular target: Tyrosine-protein kinase JAK1 (Homo sapiens, UniProt P23458); assay: Inhibition of JAK1 JH1 domain (unknown origin) assessed as remaining activity at 1 uM by Kinome scan method relative to control
[7] = molecular target: Mitogen-activated protein kinase kinase kinase 10 (Homo sapiens) (UniProt Q02779); assay: Inhibition of MLK2 (unknown origin) assessed as remaining activity at 1 uM by Kinome scan method relative to control
Sequence of Mitogen-activated protein kinase kinase kinase 10 (Homo sapiens) (Q02779 whole entry, looked up): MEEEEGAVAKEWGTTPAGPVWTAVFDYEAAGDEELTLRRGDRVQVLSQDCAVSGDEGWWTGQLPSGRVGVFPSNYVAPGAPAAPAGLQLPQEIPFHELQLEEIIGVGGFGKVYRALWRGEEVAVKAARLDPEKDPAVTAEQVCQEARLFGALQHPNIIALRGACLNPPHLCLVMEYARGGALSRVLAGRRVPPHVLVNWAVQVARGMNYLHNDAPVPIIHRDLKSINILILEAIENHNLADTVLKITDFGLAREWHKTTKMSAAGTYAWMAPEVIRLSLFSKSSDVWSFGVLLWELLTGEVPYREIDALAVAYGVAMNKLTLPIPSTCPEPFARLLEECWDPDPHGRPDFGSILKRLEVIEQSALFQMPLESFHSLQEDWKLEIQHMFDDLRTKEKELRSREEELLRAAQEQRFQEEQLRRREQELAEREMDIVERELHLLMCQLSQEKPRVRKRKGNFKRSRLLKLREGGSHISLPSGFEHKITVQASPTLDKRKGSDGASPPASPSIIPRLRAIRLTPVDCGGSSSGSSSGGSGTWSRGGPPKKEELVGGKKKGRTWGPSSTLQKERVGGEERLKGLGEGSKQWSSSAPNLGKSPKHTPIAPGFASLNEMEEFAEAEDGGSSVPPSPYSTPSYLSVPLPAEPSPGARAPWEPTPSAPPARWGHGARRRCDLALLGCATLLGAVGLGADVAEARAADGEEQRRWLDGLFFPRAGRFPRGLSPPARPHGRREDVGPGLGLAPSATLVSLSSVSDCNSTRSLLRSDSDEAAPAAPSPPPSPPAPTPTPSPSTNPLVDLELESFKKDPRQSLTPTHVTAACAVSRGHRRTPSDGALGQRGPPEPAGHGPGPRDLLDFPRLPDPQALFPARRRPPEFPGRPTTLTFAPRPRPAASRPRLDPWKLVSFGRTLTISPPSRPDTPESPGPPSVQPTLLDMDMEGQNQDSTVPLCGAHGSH

[8] = molecular target: Cyclin-dependent kinase 14 (Homo sapiens) (UniProt O94921); assay: Inhibition of PFTK1 (unknown origin) assessed as remaining activity at 1 uM by Kinome scan method relative to control
[9] = molecular target: Phosphatidylinositol 5-phosphate 4-kinase type-2 beta (Homo sapiens) (UniProt P78356); assay: Inhibition of PIP5K2B (unknown origin) assessed as remaining activity at 1 uM by Kinome scan method relative to control
Sequence of Phosphatidylinositol 5-phosphate 4-kinase type-2 beta (Homo sapiens) (P78356 whole entry): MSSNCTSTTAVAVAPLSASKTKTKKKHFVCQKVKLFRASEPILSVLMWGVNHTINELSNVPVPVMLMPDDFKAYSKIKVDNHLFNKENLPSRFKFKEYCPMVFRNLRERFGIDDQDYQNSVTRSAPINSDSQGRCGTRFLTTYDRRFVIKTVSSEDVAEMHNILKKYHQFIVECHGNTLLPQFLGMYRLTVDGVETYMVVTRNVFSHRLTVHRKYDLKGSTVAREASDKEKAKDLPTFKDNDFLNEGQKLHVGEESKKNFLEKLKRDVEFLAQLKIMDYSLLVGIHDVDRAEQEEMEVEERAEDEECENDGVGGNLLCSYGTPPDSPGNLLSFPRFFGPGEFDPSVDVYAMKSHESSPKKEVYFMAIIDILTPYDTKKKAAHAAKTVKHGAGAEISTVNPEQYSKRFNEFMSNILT

[10] = molecular target: cGMP-dependent protein kinase 2 (Homo sapiens) (UniProt Q13237); assay: Inhibition of PRKG2 (unknown origin) assessed as remaining activity at 1 uM by Kinome scan method relative to control
[11] = molecular target: Receptor-interacting serine/threonine-protein kinase 1 (Homo sapiens) (UniProt Q13546); assay: Inhibition of RIPK1 (unknown origin) assessed as remaining activity at 1 uM by Kinome scan method relative to control
[12] = molecular target: Serine/threonine-protein kinase ULK1 (Homo sapiens) (UniProt O75385); assay: Inhibition of ULK1 (unknown origin) assessed as remaining activity at 1 uM by Kinome scan method relative to control
[13] = molecular target: Serine/threonine-protein kinase WNK4 (Homo sapiens) (UniProt Q96J92); assay: Inhibition of WNK4 (unknown origin) assessed as remaining activity at 1 uM by Kinome scan method relative to control
Sequence of Serine/threonine-protein kinase WNK4 (Homo sapiens) (Q96J92 whole entry): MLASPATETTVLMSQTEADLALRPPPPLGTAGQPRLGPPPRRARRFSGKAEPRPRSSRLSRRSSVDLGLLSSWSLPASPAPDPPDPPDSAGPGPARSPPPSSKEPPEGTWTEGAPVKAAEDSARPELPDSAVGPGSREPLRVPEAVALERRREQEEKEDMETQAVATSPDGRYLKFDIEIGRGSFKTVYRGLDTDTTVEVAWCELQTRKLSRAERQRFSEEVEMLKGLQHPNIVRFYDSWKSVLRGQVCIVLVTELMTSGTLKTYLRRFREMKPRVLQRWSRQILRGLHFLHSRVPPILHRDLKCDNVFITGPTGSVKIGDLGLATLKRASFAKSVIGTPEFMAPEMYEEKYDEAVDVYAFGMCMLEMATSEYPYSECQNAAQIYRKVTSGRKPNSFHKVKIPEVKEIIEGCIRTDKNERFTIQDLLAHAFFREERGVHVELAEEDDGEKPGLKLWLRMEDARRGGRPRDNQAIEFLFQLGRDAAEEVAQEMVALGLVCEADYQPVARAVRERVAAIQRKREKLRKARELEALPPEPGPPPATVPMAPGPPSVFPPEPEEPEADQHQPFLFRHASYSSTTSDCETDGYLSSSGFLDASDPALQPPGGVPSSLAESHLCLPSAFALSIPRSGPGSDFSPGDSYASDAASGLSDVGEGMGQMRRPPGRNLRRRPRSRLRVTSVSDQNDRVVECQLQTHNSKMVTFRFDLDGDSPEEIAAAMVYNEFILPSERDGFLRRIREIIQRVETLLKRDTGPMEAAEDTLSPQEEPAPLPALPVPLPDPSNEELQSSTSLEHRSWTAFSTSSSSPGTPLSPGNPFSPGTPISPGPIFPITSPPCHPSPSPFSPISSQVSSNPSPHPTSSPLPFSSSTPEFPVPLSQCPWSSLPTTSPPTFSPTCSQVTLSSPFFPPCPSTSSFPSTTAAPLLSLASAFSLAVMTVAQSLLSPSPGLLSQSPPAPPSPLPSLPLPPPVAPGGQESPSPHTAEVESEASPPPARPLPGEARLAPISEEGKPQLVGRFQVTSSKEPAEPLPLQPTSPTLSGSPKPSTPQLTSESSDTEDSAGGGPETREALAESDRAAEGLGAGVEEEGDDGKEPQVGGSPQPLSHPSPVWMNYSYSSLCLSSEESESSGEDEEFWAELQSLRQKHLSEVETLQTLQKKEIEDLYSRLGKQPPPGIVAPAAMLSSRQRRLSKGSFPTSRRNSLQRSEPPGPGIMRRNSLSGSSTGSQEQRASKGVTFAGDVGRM

Aurora kinase A = Aurora kinase A (Homo sapiens, UniProt O14965); assay: Binding affinity to AURKA (unknown origin) assessed as dissociation constant
[14] = molecular target: Non-receptor tyrosine-protein kinase TYK2 (Homo sapiens, UniProt P29597); assay: Binding affinity to TYK2 JH1domain-catalytic (unknown origin) assessed as dissociation constant
RAW264.7 = assay: Inhibition of MST1/2 (unknown origin) in mouse RAW264.7 cells assessed as H2O2 stimulated MST1/2 autophosphorylation level at 1 to 3 uM by immunoblot analysis; format: cell-based; conditions: dose 1-3 µM
Homo sapiens = species on record: Homo sapiens; assay: Inhibition of recombinant His-tagged full-length MST1 D109A mutant (unknown origin) expressing in Escherichia coli assessed as GST-tagged MOB1 phosphorylation level at 0.01 to 1 uM incubated for 15 min by immunoblot analysis; conditions: dose 0.01-1 µM
[15] = Acute toxicity in wild-type mouse assessed as cell proliferation in liver at 3 mg/kg,ip administrated daily for 7 days by Ki67 staining; format: organism-based; conditions: in vivo, 168 h, time 7 day
How it was run: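 Wild-type mice received vehicle or 3 mg/kg i.p. daily for 7 days. Ki67 staining of sections from various tissues with quantification of positive cells, n = 6; means ± SD, Student's t test. Daily weights, physical activity and serum chemistry were also monitored.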

[16] = molecular target: T2, Serine/threonine-protein kinase 4 (Homo sapiens, UniProt Q13043)
T2 sequence (Q13043 whole entry): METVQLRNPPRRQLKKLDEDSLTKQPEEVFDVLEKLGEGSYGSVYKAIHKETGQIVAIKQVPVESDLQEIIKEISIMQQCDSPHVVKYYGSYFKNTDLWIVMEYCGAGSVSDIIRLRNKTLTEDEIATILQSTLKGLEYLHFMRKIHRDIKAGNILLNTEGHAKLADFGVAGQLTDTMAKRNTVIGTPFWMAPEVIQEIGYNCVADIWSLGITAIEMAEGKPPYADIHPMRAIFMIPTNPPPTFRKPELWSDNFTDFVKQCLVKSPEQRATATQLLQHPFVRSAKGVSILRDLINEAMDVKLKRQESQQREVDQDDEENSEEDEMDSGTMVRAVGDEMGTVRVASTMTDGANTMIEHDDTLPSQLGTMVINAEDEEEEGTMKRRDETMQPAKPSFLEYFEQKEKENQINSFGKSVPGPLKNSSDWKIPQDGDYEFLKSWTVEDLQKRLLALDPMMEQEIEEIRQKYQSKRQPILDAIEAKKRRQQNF

With CN1C(=O)c2sccc2N(C)c2nc(Nc3ccc(S(N)(=O)=O)cc3)ncc21 the IC50 [1] was 34 nM, the Activity [2] was 100% and the Activity [3] was 90%. The Activity [4] was 100%, the Activity [5] was 48% and the Activity [6] was 97%. The Activity [7] was 77%, the Activity [8] was 100% and the Activity [9] was 100%. It also gave an Activity [10] of 95%, an Activity [11] of 100% and an Activity [12] of 21%. It also gave an Activity [13] of 95%, a Kd (Aurora kinase A) of 13 nM and a Kd [14] of 5 nM. For the same compound, the inhibition (RAW264.7) was “Active”, the inhibition (Homo sapiens) was “Active” and the Activity [15] was “Non-Toxic”. The IC50 [16] was 70.7 nM.
